According to ChEMBL document CHEMBL2010781, “2-Amidino analogs of glycine-amiloride conjugates: inhibitors of urokinase-type plasminogen activator” (Bioorg Med Chem Lett, 2012):
Active and inactive are the calls of the source. No cut-off for these calls is given here.

How the values were obtained:
U-87MG ATCC = test: Cytotoxicity against human U87 cells by lactate dehydrogenase assay; type: functional, cell-based
Method in brief: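 Cytotoxicity was read as release of cytosolic LDH from dying cells, following the kit manufacturer's protocol.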

[1] = Inhibition of trypsin using tosyl-Gly-Pro-Lys-pNA as substrate by spectrophotometry
[2] = target: Urokinase-type plasminogen activator (Homo sapiens, UniProt P00749); test: Inhibition of urokinase-type plasminogen activator using Glt-Gly-Arg-AMC as substrate by spectrofluorometry
[3] = Cytotoxicity against human U87 cells at 100 uM after 72 hrs by lactate dehydrogenase assay; type: functional, U-87MG ATCC; details: in the assay text read “24 hrs” for “72 hrs”
Method in brief: (§1)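 Cell death was scored as cytosolic LDH released into the medium, using the kit manufacturer's LDH protocol.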

[4] = target: Tissue-type plasminogen activator (Homo sapiens, UniProt P00750); test: Inhibition of tPA using CH3SO2-D-HHT-Gly-Arg-pNA as substrate by spectrophotometry
Plasminogen = Plasminogen (Homo sapiens, UniProt P00747); test: Inhibition of plasmin using tosyl-Gly-Pro-Lys-pNA as substrate by spectrophotometry
[5] = Cytotoxicity against human U87 cells at 250 uM after 24 hrs by lactate dehydrogenase assay; type: functional, U-87MG ATCC
Method in brief: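 Human U87 glioma cells seeded at ten thousand per well and exposed to drug for 24–48 h at 37°C under 5% CO2. Cell death was read as cytosolic lactate dehydrogenase released from dying cells, assayed following the kit manufacturer's protocol.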

[6] = Cytotoxicity against human U87 cells at 250 uM after 72 hrs by lactate dehydrogenase assay; type: functional, U-87MG ATCC; method in brief: as §1

Sequence of Tissue-type plasminogen activator (P00750 whole entry): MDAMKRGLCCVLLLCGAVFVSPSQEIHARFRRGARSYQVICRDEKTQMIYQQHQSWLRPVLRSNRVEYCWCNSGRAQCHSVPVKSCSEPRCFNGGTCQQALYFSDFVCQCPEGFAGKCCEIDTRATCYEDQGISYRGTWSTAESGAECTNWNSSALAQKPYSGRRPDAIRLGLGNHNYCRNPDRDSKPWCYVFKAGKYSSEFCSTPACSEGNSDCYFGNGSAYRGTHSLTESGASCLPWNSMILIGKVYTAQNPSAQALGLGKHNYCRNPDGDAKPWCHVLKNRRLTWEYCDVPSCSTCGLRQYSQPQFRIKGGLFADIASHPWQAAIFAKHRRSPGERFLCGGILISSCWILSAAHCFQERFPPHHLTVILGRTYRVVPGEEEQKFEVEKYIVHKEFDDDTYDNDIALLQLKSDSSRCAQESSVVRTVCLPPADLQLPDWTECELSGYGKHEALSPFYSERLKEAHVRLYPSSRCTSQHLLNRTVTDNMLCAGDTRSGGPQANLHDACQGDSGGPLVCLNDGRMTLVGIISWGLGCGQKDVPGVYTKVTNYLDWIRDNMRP
Sequence of Plasminogen (P00747 97-580 limits assumed): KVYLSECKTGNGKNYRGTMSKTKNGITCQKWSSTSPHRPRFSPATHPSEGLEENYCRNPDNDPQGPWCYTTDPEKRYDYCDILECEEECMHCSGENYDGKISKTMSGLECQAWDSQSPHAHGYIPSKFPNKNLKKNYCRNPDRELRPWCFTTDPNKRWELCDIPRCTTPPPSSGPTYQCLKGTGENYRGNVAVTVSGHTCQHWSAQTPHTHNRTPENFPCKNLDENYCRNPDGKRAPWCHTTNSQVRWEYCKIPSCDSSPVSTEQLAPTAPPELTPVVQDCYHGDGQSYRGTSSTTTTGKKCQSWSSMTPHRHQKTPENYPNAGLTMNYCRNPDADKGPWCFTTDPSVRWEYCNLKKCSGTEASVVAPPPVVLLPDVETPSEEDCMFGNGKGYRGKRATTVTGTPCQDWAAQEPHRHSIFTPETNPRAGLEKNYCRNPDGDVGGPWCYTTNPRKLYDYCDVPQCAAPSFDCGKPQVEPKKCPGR
Sequence of Plasminogen (P00747 581-810 limits assumed): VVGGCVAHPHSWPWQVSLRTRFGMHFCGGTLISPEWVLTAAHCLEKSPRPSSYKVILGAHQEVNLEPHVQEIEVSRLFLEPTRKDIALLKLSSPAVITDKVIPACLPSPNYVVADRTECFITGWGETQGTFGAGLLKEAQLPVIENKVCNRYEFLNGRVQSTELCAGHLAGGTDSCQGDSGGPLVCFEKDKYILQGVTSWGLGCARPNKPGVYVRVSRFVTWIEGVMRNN

| SMILES | IC50 [1] | IC50 [2] | IC50 [4] | IC50 (Plasminogen) | Activity (U-87MG ATCC) | Activity [3] | Activity [5] | Activity [6] |
| --- | --- | --- | --- | --- | --- | --- | --- | --- |
| N/C(=N\O)c1ncc(NCC(=O)O)nc1N | > 250 µM | – | – | – | inactive | – | – | – |
| N=C(NO)c1ncc(NCC(=O)O)nc1N | – | 279 µM | > 250 µM | – | – | – | – | – |
| N=C(N)NC(=O)c1nc(Cl)c(NCC(=O)O)nc1N | > 250 µM | 17 µM | > 250 µM | > 250 µM | inactive | – | – | – |
| N=C(N)NC(=O)c1nc(Cl)c(N)nc1N [AMILORIDE] | > 250 µM | – | 220 µM | > 250 µM | – | – | 50% | – |
| NC(N)=NC(=O)c1ncc(NCC(=O)O)nc1N | > 250 µM | 47 µM | > 250 µM | > 250 µM | inactive | – | – | – |
| N=C(N)c1ncc(NCC(=O)O)nc1N | > 250 µM | 212 µM | > 250 µM | > 250 µM | inactive | – | – | – |
| N=C(NO)c1nc(Cl)c(NCC(=O)O)nc1N | – | 231 µM | > 250 µM | > 250 µM | – | – | – | – |
| N=C(N)c1nc(Cl)c(NCC(=O)O)nc1N | > 250 µM | 237 µM | > 250 µM | – | inactive | – | – | – |
| N/C(=N\O)c1nc(Cl)c(NCC(=O)O)nc1N | > 250 µM | – | – | – | inactive | – | – | – |

Further lines, with some results ahead:

| IC50 [1] | IC50 [2] | IC50 [4] | IC50 (Plasminogen) | SMILES | Activity (U-87MG ATCC) | Activity [3] | Activity [5] | Activity [6] |
| --- | --- | --- | --- | --- | --- | --- | --- | --- |
| > 250 µM | 3 µM | > 190 µM | > 250 µM | NC(N)=NC(=O)c1nc(Cl)c(NCC(=O)OCc2ccccc2)nc1N | – | 50% | – | – |
| > 250 µM | 4 µM | 200 µM | > 250 µM | N=C(N)c1nc(Cl)c(NCC(=O)OCc2ccccc2)nc1N | – | – | – | 50% |
| – | 74 µM | 200 µM | > 250 µM | N=C(NO)c1nc(Cl)c(NCC(=O)OCc2ccccc2)nc1N | – | – | – | – |
| > 250 µM | 69 µM | > 250 µM | – | NC(=O)c1nc(Cl)c(NCC(=O)OCc2ccccc2)nc1N | – | – | – | – |
| > 250 µM | – | – | – | N/C(=N\O)c1nc(Cl)c(NCC(=O)OCc2ccccc2)nc1N | inactive | – | – | – |
